Bioassay records (PubChem BioAssay)
CaV13 ICDI inh – Disruptors of the CACNA1D IQ motif to Ca2+-dependent inactivation inhibitor domain association, primary screening, Förster resonance energy transfer in intact living … | HEK cells, CFP/YFP FRET ICDI-IQ, plate reader, 10 min; percent FRET-ratio fall versus neutral wells | inhibition, % at 12.3 µM | 0.098% of 340,000 active;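 active = mean replicate inhibition of at least 30% and at least 1% of replicates passing that level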
DENV2 CPE – inhibitors of DENV2 cytopathic effect. CPE inhibition, % at 9.99 µM. AID 651640. 1.7% of 350,000 active. DENV2-infected cells, cytopathic effect rescue, plate reader; in the data active = CPE inhibition above about 20%, passing the limit was not always enough; tested in BHK-21 cells
XiGFP reactiv – reactivates the inactive X chromosome in mouse fibroblasts | XiGFP mouse fibroblasts, % GFP-positive cells imaging, 3 d; cells co-treated with 5-aza-dC sensitizer; scaled so ellipticine positive control = 100% | activation, % at 7.58 µM | 0.055% of 360,000 active;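 active = mean normalized replicate activation at least 10% and every replicate at or above 10%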
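System: 68-5-11 XiGFP fibroblast line | Buffer or medium: DMEM containing 5-aza-dC | Compound: Single point | Times: Compounds 3 days, fix/stain 15 min at room temperature | Benchmarks: Positive control ellipticine, 6 µM final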
Casp6 inh – blocks human caspase-6 cleavage activity. P55212. purified caspase-6, Z-VEID-R110 cleavage fluorescence. inhibition, % at 12.5 µM. 0.53% of 350,000 active;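 active = mean inhibition across replicates at least about 35%, with every replicate also reaching that limit, limit read from the data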
Target sequence (P55212 24-179 limits assumed): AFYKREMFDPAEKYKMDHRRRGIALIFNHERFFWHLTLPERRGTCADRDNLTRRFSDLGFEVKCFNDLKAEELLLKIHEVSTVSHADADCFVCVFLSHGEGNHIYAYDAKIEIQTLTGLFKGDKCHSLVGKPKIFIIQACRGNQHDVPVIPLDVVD
Target sequence (P55212 194-293 limits assumed): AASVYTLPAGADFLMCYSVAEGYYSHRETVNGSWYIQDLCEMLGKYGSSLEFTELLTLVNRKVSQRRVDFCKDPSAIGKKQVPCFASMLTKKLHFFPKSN
FN deposit inh – fibronectin deposition inhibition; AH1F fibroblasts, Alexa488-fibronectin deposition fluorescence, overnight; inhibition, % at 12.6 µM; 0.086% of 350,000 active; AID 743247;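 active = mean inhibition across replicates of 30% or more, regardless of how many single replicates reach that level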
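Assay system: AH1F fibroblasts assembling fluorescent fibronectin matrix; Amount: 10000 AH1F cells per well; Buffer or medium: DMEM, 2% serum; Probe or stimulus: Alexa488-fibronectin, 24 nM final in well; Doses: single compound dose, delivered by pin transfer; Incubation: 1 h adhesion, overnight exposure; Measured by: fluorescence 485/525 nm; Read-out: fibronectin deposition inhibition.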
Each line names hits and unclear results; the compound was inactive in the other large screens; ! = a repeat was not active. In the library only some 2% were active in any assay of this set; here they are far more common.

O=C(Nc1ccn(CCCN2CCN(c3ncccn3)CC2)c(=O)n1)OCc1ccccc1	none (no result: Casp6 inh)
C[C@@H]1CN([C@H](C)CO)C(=O)Cc2cc(NC(=O)CCCCCC(=O)Nc3ccccc3N)ccc2O[C@@H]1CN(C)S(C)(=O)=O	DENV2 CPE 90.7 (no result: CaV13 ICDI inh, FN deposit inh)
C[C@@H]1CN([C@@H](C)CO)C(=O)Cc2cc(NC(=O)NC3CCCCC3)ccc2O[C@H]1CN(C)CC1CCCCC1	none (no result: CaV13 ICDI inh, FN deposit inh)
C[C@@H]1CCCCO[C@H](CN(C)S(=O)(=O)c2ccc(F)cc2)[C@@H](C)CN([C@H](C)CO)C(=O)c2cc(NC(=O)Nc3cccc4ccccc34)ccc2O1	DENV2 CPE 26 (no result: CaV13 ICDI inh)
C[C@@H]1CN([C@@H](C)CO)C(=O)Cc2cc(NC(=O)NC3CCCCC3)ccc2O[C@H]1CN(C)Cc1ccc(-c2ccccc2)cc1	none (no result: CaV13 ICDI inh, FN deposit inh)
Cc1ccc(S(=O)(=O)N[C@H]2CC[C@H](CCNC(=O)C3CCOCC3)O[C@@H]2CO)cc1	DENV2 CPE 25 (no result: CaV13 ICDI inh)
C[C@@H]1CCCCO[C@H](CN(C)C(=O)Nc2ccc(C(F)(F)F)cc2)[C@H](C)CN([C@H](C)CO)C(=O)c2cc(NC(=O)C3CCCCC3)ccc2O1	DENV2 CPE 32.4 (no result: CaV13 ICDI inh, FN deposit inh)
CCN(CC)c1ccc(C(=C2C=CC(=[N+](CC)CC)C=C2)c2ccc(N(CC)CC)cc2)cc1	FN deposit inh 60
CN1C[C@H]2[C@@H](c3ccccc31)[C@H](CO)N2C(=O)c1ccccn1	DENV2 CPE 28.0 (no result: CaV13 ICDI inh, FN deposit inh)
CN1C(=O)c2cc(NC(=O)NC3CCCC3)ccc2OC[C@H]2O[C@H](CC(=O)NC3CCC3)CC[C@@H]21	DENV2 CPE 61.4 (no result: CaV13 ICDI inh)
CCOC(=O)[C@H]1[C@H]2COc3ccc(Cl)cc3[C@@H]2N2C(=O)CN(Cc3ccc(C)cc3)C(=O)[C@@]12C	Casp6 inh 39.7
C[C@H]1CN([C@@H](C)CO)C(=O)c2cc(C#CC(C)(C)O)cnc2O[C@@H]1CN(C)Cc1cncnc1	none (no result: CaV13 ICDI inh)
COc1ccc2c3c(n(C)c2c1)[C@H](CO)N(CC1CC1)CC31CN(S(=O)(=O)c2cn(C)cn2)C1	none (no result: CaV13 ICDI inh)
C[C@@H]1CCCCO[C@H](CN(C)C(=O)Nc2ccc(C(F)(F)F)cc2)[C@H](C)CN([C@H](C)CO)C(=O)c2cc(NS(=O)(=O)c3ccc(F)cc3)ccc2O1	DENV2 CPE 70.9 (no result: CaV13 ICDI inh)
NNS(=O)(=O)c1ccc2c(c1)Cc1cc(S(=O)(=O)NN)ccc1-2	Casp6 inh 48.3
Cc1ccc(NC(=O)CCS(=O)(=O)c2cc3[nH]c(=O)c(=O)[nH]c3cc2C)cc1	Casp6 inh 36.6
O=C(c1ccccc1)N1C[C@H]2[C@@H](c3ccccc31)[C@H](CO)N2C(=O)c1ccccn1	DENV2 CPE 25.2 (no result: CaV13 ICDI inh)
CO[C@H]1CN(C)C(=O)c2ccc(NS(=O)(=O)c3cccc(Cl)c3)cc2OC[C@@H](C)NC[C@@H]1C	none (no result: CaV13 ICDI inh)
O=S(=O)(Nc1ccc(Nc2ccccc2)cc1)c1ccc(F)cc1	none
CC(=O)N1[C@H](CO)[C@H](c2ccccc2)C12CN(C(=O)CN1CCOCC1)C2	DENV2 CPE 83 (no result: CaV13 ICDI inh, FN deposit inh)
C[C@@H]1CCCCO[C@@H](CN(C)C(=O)Nc2ccc(C(F)(F)F)cc2)[C@@H](C)CN([C@@H](C)CO)C(=O)c2cc(NC(=O)C3CCCCC3)ccc2O1	none (no result: CaV13 ICDI inh, FN deposit inh)
O=C(Nc1ccccc1)N1C[C@H]2[C@@H](c3ccccc31)[C@H](CO)N2C(=O)c1cccnc1	none (no result: CaV13 ICDI inh, FN deposit inh)
O=C(C[C@H]1C=C[C@@H](NC(=O)Nc2ccc(C(F)(F)F)cc2)[C@@H](CO)O1)NCc1cc(F)cc(F)c1	none (no result: CaV13 ICDI inh)
C/C(=N\OCC(=O)Nc1ccc(OC(F)(F)F)cc1)c1ccc2c(c1)OCCO2	DENV2 CPE 107.8
O=C(Nc1ccccc1C(F)(F)F)C(O)(c1ccccc1)C1CCCCC1 (stereo not drawn)	DENV2 CPE 49.6
C[C@@H]1COC(=O)[C@@H](CC(=O)OC(C)(C)C)C/C=C\C[C@@H](CC(=O)NCCO)C(=O)N1	DENV2 CPE 24
C[C@@H]1CCCCO[C@H](CN(C)C(=O)Nc2ccc(C(F)(F)F)cc2)[C@@H](C)CN([C@H](C)CO)C(=O)c2cc(NC(=O)C3CCCCC3)ccc2O1	none (no result: CaV13 ICDI inh, FN deposit inh)
